In ChEMBL document CHEMBL1240328, “Selective compounds define Hsp90 as a major inhibitor of apoptosis in small-cell lung cancer” (Nat Chem Biol, 2007):
Calls of active or inactive are those of the source. The rule behind the calls is not given here.

How the values were obtained:
Format in all cases: cell-based
[1] = molecular target: Heat shock protein HSP 90-beta (Homo sapiens) (UniProt P08238); assay: Inhibition of HSP90-mediated antiapoptotic activity in human NCI-H526 cells assessed as induction of caspase-2 cleavage at 10 uM after 24 hrs by Western blot analysis
How it was run: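 NCI-H526 cells at 60–70% confluence were exposed to drug or DMSO for 24 h. Lysed in 50 mM Tris pH 7.4, 150 mM NaCl, 1% NP-40, with protein measured by BCA. 20–100 µg run on SDS-PAGE and blotted to nitrocellulose. Probed with cleaved-protein antibodies and peroxidase secondary at 1:5,000, with β-actin as loading control.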

[2] = molecular target: Heat shock protein HSP 90-beta (Homo sapiens) (UniProt P08238); assay: Inhibition of HSP90-mediated antiapoptotic activity in human NCI-H187 cells assessed as mitochondrial membrane depolarization at 5 uM after 72 hrs by JC-1 staining-based flow cytometry
How it was run: (§1)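 SCLC cells treated for 72 h with graded doses. Mitochondrial membrane potential read by flow cytometry after JC-1 staining, with green-only emission indicating depolarization. Sub-G1 DNA content read after propidium iodide staining. CCCP used as positive control. n = 3 repeat experiments.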

[3] = molecular target: Heat shock protein HSP 90-beta (Homo sapiens) (UniProt P08238); assay: Inhibition of HSP90-mediated antiapoptotic activity in human NCI-N417 cells assessed as mitochondrial membrane depolarization at 5 uM after 96 hrs by JC-1 staining-based flow cytometry; conditions: NCI-H417
How it was run: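 Mitochondrial membrane potential was measured by JC-1 staining and flow cytometry. Depolarization was scored as a shift to cells emitting only green fluorescence. The mitochondrial uncoupler CCCP served as positive control.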

[4] = molecular target: Heat shock protein HSP 90-beta (Homo sapiens) (UniProt P08238); assay: Inhibition of HSP90-mediated antiapoptotic activity in human NCI-N417 cells assessed as subG1 accumulation at 2.5 uM after 72 hrs by propidium iodide staining-based flow cytometry; conditions: NCI-H417
How it was run: (§2)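 Asynchronously growing cells were treated with compound, stained with propidium iodide and analysed by flow cytometry. The read-out was the percentage of cells with sub-G1 DNA content.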

[5] = molecular target: Heat shock protein HSP 90-beta (Homo sapiens) (UniProt P08238); assay: Inhibition of HSP90-mediated antiapoptotic activity in human NCI-N417 cells assessed as subG1 accumulation at 25 uM after 72 hrs by propidium iodide staining-based flow cytometry; conditions: NCI-H417; how it was run: as §2
[6] = molecular target: Heat shock protein HSP 90-beta (Homo sapiens) (UniProt P08238); assay: Inhibition of HSP90-mediated antiapoptotic activity in human NCI-H187 cells assessed as subG1 accumulation at 5 uM after 72 hrs by propidium iodide staining-based flow cytometry; how it was run: as §1
[7] = molecular target: Heat shock protein HSP 90-beta (Homo sapiens) (UniProt P08238); assay: Inhibition of HSP90-mediated antiapoptotic activity in human NCI-H526 cells assessed as increase in caspase-3 activity at 10 uM after 72 hrs by fluorescence assay in presence of caspase-9 inhibitor Z-LEHD-FMK
How it was run: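 NCI-H526 cells pretreated with Z-LEHD-FMK (100 µM), then exposed to 10 µM for 72 h. Caspase-3 activation read by Z-DEVD-R110 fluorescence. Caspase-3 and PARP cleavage read by western blot. n = 3.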

[8] = molecular target: Heat shock protein HSP 90-beta (Homo sapiens) (UniProt P08238); assay: Inhibition of HSP90-mediated antiapoptotic activity in human NCI-H526 cells assessed as induction of PARP cleavage at 10 uM after 72 hrs by fluorescence assay in presence of caspase-9 inhibitor Z-LEHD-FMK
[9] = molecular target: Heat shock protein HSP 90-beta (Homo sapiens) (UniProt P08238); assay: Effect on HSP90-mediated survivin expression in human NCI-H526 cells at 25 uM after 24 hrs by Western blot analysis
How it was run: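 NCI-H526 cells were exposed for 24 h to drug or DMSO vehicle. Lysates were made in 50 mM Tris pH 7.4, 150 mM NaCl, 1% NP-40 and quantified by BCA. Western blot used 20–100 µg protein per lane, with β-actin as loading control.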

[10] = molecular target: Heat shock protein HSP 90-beta (Homo sapiens) (UniProt P08238); assay: Inhibition of HSP90-mediated antiapoptotic activity in human SKBR3 cells assessed as induction of caspase-9 cleavage at 400 uM after 24 hrs by Western blot analysis; conditions: SK-BR-3
How it was run: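 SKBr3 cells at 60–70% confluence were exposed to drug or DMSO vehicle. Lysis was in 50 mM Tris pH 7.4, 150 mM NaCl, 1% NP-40, with protein measured by BCA. Lysates of 20–100 µg were run on SDS-PAGE, blotted to nitrocellulose, probed with primary antibodies and detected with a peroxidase-conjugated secondary (1:5,000). Loading was checked with β-actin or PI(3)K p85.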

[11] = tested on: NCI-H526; assay: Inhibition of HSP70-mediated antiapoptotic activity in human NCI-H526 cells assessed as induction of PARP cleavage after 24 hrs by Western blot analysis
How it was run: (§3)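 NCI-H526 cells were treated for 24 h. PARP and caspase-3 cleavage were read by western blot of lysates in Tris/NaCl/NP-40 buffer. Apaf-1 complexes were immunoprecipitated with Apaf-1 antibody, using control IgG, then blotted.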

[12] = tested on: NCI-H526; assay: Inhibition of HSP70-mediated antiapoptotic activity in human NCI-H526 cells assessed as release of Apaf-1 from chaperon complex after 24 hrs by Western blot analysis; how it was run: as §3

Sequence of Heat shock protein HSP 90-beta (Homo sapiens) (P08238 whole entry): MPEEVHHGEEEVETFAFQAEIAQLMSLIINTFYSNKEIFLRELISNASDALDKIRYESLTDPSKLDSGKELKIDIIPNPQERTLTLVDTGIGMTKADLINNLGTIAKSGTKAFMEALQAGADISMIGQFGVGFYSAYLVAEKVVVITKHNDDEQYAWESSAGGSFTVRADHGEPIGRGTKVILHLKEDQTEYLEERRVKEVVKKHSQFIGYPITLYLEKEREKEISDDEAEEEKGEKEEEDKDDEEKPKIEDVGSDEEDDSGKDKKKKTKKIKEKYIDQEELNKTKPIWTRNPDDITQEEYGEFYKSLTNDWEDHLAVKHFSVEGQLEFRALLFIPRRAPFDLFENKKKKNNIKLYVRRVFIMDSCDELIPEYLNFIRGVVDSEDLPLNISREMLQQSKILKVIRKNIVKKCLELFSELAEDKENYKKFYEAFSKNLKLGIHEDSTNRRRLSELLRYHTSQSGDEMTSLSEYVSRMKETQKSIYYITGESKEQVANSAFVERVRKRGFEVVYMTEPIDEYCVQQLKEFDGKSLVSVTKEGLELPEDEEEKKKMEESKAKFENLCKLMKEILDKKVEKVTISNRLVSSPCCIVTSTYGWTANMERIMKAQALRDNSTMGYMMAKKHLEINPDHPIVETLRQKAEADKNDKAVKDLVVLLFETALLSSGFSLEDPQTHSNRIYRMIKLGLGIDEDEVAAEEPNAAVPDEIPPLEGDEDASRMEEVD

- Activity [1]: inactive
- Activity [2]: inactive
- Activity [3]: inactive
- Activity [4]: inactive
- Activity [5]: inactive
- Activity [6]: inactive
- Activity [7]: inactive
- Activity [8]: inactive
- Activity [10]: inactive
Structure (SMILES): O=CN1CC/C(=C/c2ccc3c(c2)OCO3)C1=O
- Activity [9]: inactive
- inhibition [11]: inactive
- inhibition [12]: inactive
